Measured values: PMC6260118 (Thrombosis and Haemostasis, 2017)
Where two headings read alike, the source gives them in different places.

Tests used:
[1] = Pharmacokinetics of ciraparantag and metabolite BAP in serum/plasma and urine; type: in vivo, human; settings: for dose proportionality of pharmacokinetics: based on Cmax and t½, 5-300 mg
How it was run: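 Healthy non-smoking adults aged 18–65 received single escalating doses of test compound from 5 to 300 mg. Each dose was a sterile aqueous solution given by slow IV injection into an indwelling catheter, alone and, after at least four days' washout, about 3 h after oral edoxaban 60 mg. Parent compound and its piperazine metabolite were measured in serum/plasma and in urine pooled over the first 24 h.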

clot fibrin = type: in vivo, human
[2] = tested on: edoxaban-induced anticoagulation; assay: Whole blood clotting time; type: in vivo, human
How it was run: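 Native whole blood was tested in glass tubes with no activator or anticoagulant, three tubes of 0.5 ml each. Clotting time was read by tilt-tube visual inspection. Testing began in Period 2 of the 50 mg cohort and continued in all later cohorts, and the 25 mg cohort was repeated with it. IV test compound or saline was given about 3 h after edoxaban 60 mg orally, with follow-up to 24 h. Groups were compared by ANOVA with Tukey HSD, p<0.05.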

[3] = tested on: edoxaban-induced anticoagulation; assay: Thromboelastography reaction time; type: in vivo, human; settings: within cohorts and across escalating dose cohorts
How it was run: (§1)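 Whole blood was tested serially by point-of-care prothrombin time and by thromboelastography reaction time. Subjects were healthy volunteers in escalating-dose cohorts of 8 active and 2 placebo. They received single slow IV test compound or saline about 3 h after a single 60 mg oral dose of edoxaban.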

[4] = tested on: edoxaban-induced anticoagulation; assay: Whole blood point-of-care prothrombin time; type: in vivo, human; settings: within cohorts and across escalating dose cohorts
How it was run: as §1

[5] = Phase I safety and tolerability, adverse events; type: in vivo, human
How it was run: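 The trial was a randomised, double-blind, placebo-controlled phase I study with eight cohorts of 10 healthy subjects each, randomised 8:2 to test compound or saline. Single IV doses were given alone and then about 3 h after edoxaban 60 mg orally. Safety was assessed in everyone dosed at least once: adverse events, vital signs, pulse oximetry, ECGs, clinical laboratory tests, fecal occult blood and concomitant medications. Treatment-emergent events were those starting on or after dosing.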

[6] = tested on: anticoagulant-induced bleeding; settings: pre-clinical animal models of anticoagulant-induced bleeding; cited from earlier work
[7] = cited from earlier work
[8] = tested on: hepatic cytochrome enzymes or membrane transporters; settings: cited from earlier work
plasma proteins = settings: cited from earlier work
[9] = ciraparantag arm N=66, number (% of subjects)
[10] = single IV dose 100 to 300 mg following edoxaban 60 mg

For `NCCCN1CCN(CCCN)CC1` [BAP, 1,4-bis(3-aminopropyl)-piperazine], the “dose proportionality of pharmacokinetics” value [1] was “dose-proportional pharmacokinetics”.

With `CN1CCc2nc(C(=O)N[C@@H]3C[C@@H](C(=O)N(C)C)CC[C@@H]3NC(=O)C(=O)Nc3ccc(Cl)cn3)sc2C1` [edoxaban, reference compound] the mean fibrin diameter (clot fibrin; edoxaban anticoagulation without reversal, native state ∼250 nm) was about 125 nm and the “effect on WBCT” value ([2]; edoxaban 60 mg oral) was “significant elevation”.

`N=C(N)NCCC[C@H](N)C(=O)NCCCN1CCN(CCCNC(=O)[C@@H](N)CCCNC(=N)N)CC1` [ciraparantag] showed a mean fibrin diameter (clot fibrin; 25 mg ciraparantag after edoxaban 60 mg, partial reversal) of about 200 nm, a mean fibrin diameter (clot fibrin; 100 mg ciraparantag after edoxaban 60 mg, full reversal) of about 250 nm and a mean fibrin diameter (clot fibrin; 300 mg ciraparantag after edoxaban 60 mg, full reversal) of about 250 nm. For the same molecule, the “time to restoration of fibrin strands to baseline levels” value (clot fibrin; single i.v. dose of 100 mg ciraparantag after edoxaban) was at most 30 min, the “change in mean TEG-R” value [3] was “no change over time” and the “change in mean PoC-PT” value [4] was “no change over time”. For the same molecule, the “dose proportionality of pharmacokinetics” value [1] was “dose-proportional pharmacokinetics”, the main elimination route ([1]; healthy subjects) was “Renal excretion of ciraparantag metabolite” and the half-life ([1]; human, serum, iv, 5 mg) was about 12 min. For the same molecule, the Cmax ([1]; human, serum, iv, 300 mg) was about 10600 ng/mL, the “Number of subjects who died” value ([5]; ciraparantag arm N=66) was 0 and the “Number of subjects with SAE” value ([5]; ciraparantag arm N=66) was 0. The “Number of AEs” value ([5]; ciraparantag arm N=66, all single IV doses, Periods 1 and 2) was 204, the “Number of AEs per subject: 0” value [5, 9] was 17 (25.8 %) and the “Number of AEs per subject: 1” value [5, 9] was 10 (15.2 %). The “Number of AEs per subject: 2–3” value [5, 9] was 16 (24.2 %), the “Number of AEs per subject: 4–5” value [5, 9] was 9 (13.6 %) and the “Number of AEs per subject: >5” value [5, 9] was 14 (21.2 %). The “Number of subjects with AE” value [5, 9] was 49 (74.2 %), the “Number of subjects with AE related to Ciraparantag/Placebo” value [5, 9] was 36 (54.5 %) and the “Number of subjects with AE related to edoxaban” value [5, 9] was 5 (7.6 %). The “Number of subjects with AE related to study drug” value [5, 9] was 38 (57.6 %), the “Number of subjects with TEAE” value [5, 9] was 49 (74.2 %) and the “Changes in blood counts, blood chemistries (electrolytes, bilirubin, hepatic enzymes) or electrocardiograms” value ([5]; healthy subjects, single IV doses 5-300 mg) was “no significant changes”. For the same molecule, the “reversal of edoxaban-induced anticoagulation (WBCT) within 10 min” value ([2]; 50 mg ciraparantag IV after edoxaban 60 mg) was “Significant reversal”, the “reversal of edoxaban-induced anticoagulation (WBCT)” value ([2]; 100–300 mg ciraparantag IV (Cohorts 5 to 7) after edoxaban 60 mg) was “essentially full reversal” and the “effect on WBCT” value ([2]; ciraparantag in the absence of edoxaban) was “no effect”. For the same molecule, the “duration of reversal of anticoagulation” value [2, 10] was “at least 24 hours”, the “time to full reversal of anticoagulation” value [2, 10] was at most 10 min and the anticoagulation above baseline ([2]; within 30 min of injection, after therapeutic dose of edoxaban) was “less than 10%”. The blood loss [6] was “reduces blood loss to baseline levels”, the “binding to a selected spectrum of cardiovascular and antiepileptic drugs” value [7] was “no binding” and the binding to anticoagulants ([7]; non-covalent hydrogen bonding and charge-charge interactions) was “binds similarly to the new oral Xa inhibitors, edoxaban, rivaroxaban and apixaban, and to the oral thrombin inhibitor, dabigatran, but not to argatroban or warfarin”. The “interaction with hepatic cytochrome enzymes or membrane transporters” value [8] was “does not interact substantially” and the “binding to plasma proteins” value (plasma proteins) was “no significant binding”.
